According to PMC3947130 (Molecular cancer therapeutics, 2013):
“Also recorded” adds a separate entry of the source.

Assays:
MDA-MB-231 cells = test: TRAIL-induced killing / TRAIL sensitization, cell viability; type: cell-based, human
How it was run: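 MDA-MB-231 cells in DMEM/10% FBS seeded at 5000 cells/well and left to attach overnight. Pre-treated 4 h at 37°C with vehicle (0.1% DMSO) or 5 μM test compound, then TRAIL (up to 100 ng/mL) added for 20 h at 37°C. After 30 min at room temperature, CellTiter-Glo luminescence read. At least triplicate, at least three independent times.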

[1] = tested on: non-canonical NF-κB pathway; test: Immunoblot of non-canonical NF-κB pathway; type: cell-based, human; details: MDA-MB-231 cells, 5 μM, 24 h, Fig. 4D
How it was run: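 MDA-MB-231 cells grown in DMEM with 10% FBS, exposed to vehicle or 5 μM test compound for 24 h. Cell protein extracts immunoblotted for NIK, phospho-NF-κB2, NF-κB2 and cIAP-1/-2, with Erk 1/2 as loading control. HRP-conjugated anti-rabbit or anti-mouse secondary applied for 1 h, then enhanced chemiluminescence detection.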

`O=Cc1coc2ccccc2c1=O` [3-FC, reference compound] was tested, and the “sensitization to TRAIL” value (MDA-MB-231 cells; 3-FC alone with TRAIL, Supp. Fig. S1D) was “results in sensitization to TRAIL” and the “sensitization to TRAIL with IAP inhibition” value (MDA-MB-231 cells; 3-FC together with IAP inhibition, Supp. Fig. S1D) was “induces even greater sensitization”.

For `Cc1ccc(S(=O)(=O)/C=C/C#N)cc1` [BAY 11-7082, reference compound], the “effect of IKK inhibition in the model systems” value (MDA-MB-231 cells; data not shown) was “failed to have any effect”.

For `CN[C@@H](C)C(=O)N[C@H]1CCO[C@H]2CC(C)(C)[C@@H](C(=O)N[C@@H]3CCCc4ccccc43)N2C1=O` [SBI-0636457], the NIK levels [1] was “profound induction of NIK levels” and the “phosphorylation and processing of NF-κB2” value [1] was “enhanced phosphorylation and processing of NF-κB2”.

`CC(C)[C@H](NC(=O)[C@H](C)N)C(=O)N[C@@H](C)C(=O)NNc1ccccc1` [MLS-0412113] was tested, and the “sensitization to TRAIL-mediated cell killing” value (MDA-MB-231 cells; 5 μM pre-treatment 4 h, then TRAIL 20 h, Fig. 2B) was “no activity; also recorded: lacked TRAIL sensitizing ability altogether”.

B1: Tumor Necrosis Factor Related Apoptosis Inducing Ligand (protein, UniProt P50591 1-281, looked up)
Tumor necrosis factor ligand …: MAMMEVQGGPSLGQTCVLIVIFTVLLQSLCVAVTYVYFTNELKQMQDKYSKSGIACFLKEDDSYWDPNDEESMNSPCWQVKWQLRQLVRKMILRTSEETISTVQEKQQNISPLVRERGPQRVAAHITGTRGRSNTLSSPNSKNEKALGRKINSWESSRSGHSFLSNLHLRNGELVIHEKGFYYIYSQTYFRFQEEIKENTKNDKQMVQYIYKYTSYPDPILLMKSARNSCWSKDAEYGLYSIYQGGIFELKENDRIFVSVTNEHLIDMDHEASFFGAFLVG
In the case of B1, the “cell death by TRAIL alone” value (MDA-MB-231 cells; TRAIL alone, up to 100 ng/mL, 20 h, Fig. 2B) is reported as “fails to induce appreciable cell death”.
